# ChEMBL document CHEMBL5357067, “Selective (α)-l-Rhamnosylation and Neuroprotective Activity Exploration of Cardiotonic Steroids” (ACS Med Chem Lett, 2024)
# The source made the active and inactive calls. The rule behind the calls is not given here.
# How the values were obtained:
# Assay type in all cases: functional, cell-based
# [1] = test system: Glial cell; experiment: Antiinflammatory activity in C57BL/6J mouse primary glial cells assessed as decrease in LPS-induced IL-1 mRNA level at 200 nM preincubated for 24 hrs followed by LPS stimulation by qPCR analysis
# How it was run: (§1)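 Primary glia from whole brains of 1–2-day-old neonatal C57BL/6J mice (meninges removed, collected in Ca/Mg-free HBSS, oligodendrocytes and neurons separated off). Cells were given 200 nM steroid and stimulated with LPS 250 ng/mL. DMSO served as negative control. Gene expression was measured by qPCR. Data are mean ± SEM, analysed by two-way ANOVA with Newman-Keuls post hoc test.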
# [2] = test system: Glial cell; experiment: Antiinflammatory activity in C57BL/6J mouse primary glial cells assessed as effect on IL-1 mRNA level at 200 nM incubated for 24 hrs by qPCR analysis
# [3] = test system: Glial cell; experiment: Antiinflammatory activity in C57BL/6J mouse primary glial cells assessed as decrease in LPS-induced TNF-alpha mRNA level at 200 nM preincubated for 24 hrs followed by LPS stimulation by qPCR analysis; how it was run: as §1
# [4] = test system: Glial cell; experiment: Antiinflammatory activity in C57BL/6J mouse primary glial cells assessed as decrease in LPS-induced IL-6 mRNA level at 200 nM preincubated for 24 hrs followed by LPS stimulation by qPCR analysis; how it was run: as §1
# [5] = test system: Glial cell; experiment: Antiinflammatory activity in C57BL/6J mouse primary glial cells assessed as decrease in LPS-induced IKBKE mRNA level at 200 nM preincubated for 24 hrs followed by LPS stimulation by qPCR analysis; how it was run: as §1
# [6] = test system: Glial cell; experiment: Antiinflammatory activity in C57BL/6J mouse primary glial cells assessed as effect on IKBKE mRNA level at 200 nM incubated for 24 hrs by qPCR analysis
# [7] = test system: Glial cell; experiment: Antiinflammatory activity in C57BL/6J mouse primary glial cells assessed as effect on TNF-alpha mRNA level at 200 nM incubated for 24 hrs by qPCR analysis
# [8] = test system: Glial cell; experiment: Antiinflammatory activity in C57BL/6J mouse primary glial cells assessed as effect on IL-6 mRNA level at 200 nM incubated for 24 hrs by qPCR analysis
Compound,Activity [1],Activity [2],Activity [3],Activity [4],Activity [5],Activity [6],Activity [7],Activity [8]
C[C@]12C[C@H]3O[C@H]4C[C@H](O)C[C@@]5(O)CC[C@H]([C@H]3[C@@]45CO)[C@@]1(O)CC[C@@H]2C1=CC(=O)OC1,inactive,inactive,inactive,inactive,inactive,inactive,inactive,inactive
C[C@@H]1O[C@@H](O[C@H]2C[C@@H](O)[C@]3(CO)[C@H]4[C@H](O)C[C@]5(C)[C@@H](C6=CC(=O)OC6)CC[C@]5(O)[C@@H]4CC[C@]3(O)C2)[C@H](O)[C@H](O)[C@H]1O,Active,inactive,Active,Active,Active,inactive,inactive,inactive
C[C@H]1O[C@@H](O[C@H]2[C@@H](O)C[C@H](O[C@H]3[C@@H](O)C[C@H](O[C@H]4CC[C@@]5(C)[C@H](CC[C@@H]6[C@@H]5C[C@@H](O)[C@]5(C)[C@@H](C7=CC(=O)OC7)CC[C@]65O)C4)O[C@@H]3C)O[C@@H]2C)C[C@H](O)[C@@H]1O,–,inactive,–,–,–,inactive,inactive,inactive
C[C@@H]1O[C@@H](O[C@H]2CC[C@]3(CO)[C@H]4CC[C@]5(C)[C@@H](C6=CC(=O)OC6)CC[C@]5(O)[C@@H]4CC[C@]3(O)C2)[C@H](O)[C@H](O)[C@H]1O,Active,inactive,Active,Active,Active,inactive,inactive,inactive
C[C@@H]1O[C@@H](O[C@H]2C[C@@H]3O[C@@H]4C[C@]5(C)[C@@H](C6=CC(=O)OC6)CC[C@]5(O)[C@@H]5CC[C@](O)(C2)[C@@]3(CO)[C@H]54)[C@H](O)[C@H](O)[C@H]1O,Active,inactive,Active,Active,Active,inactive,inactive,inactive
C[C@@H]1O[C@@H](OC[C@@]23[C@@H]4[C@H]5CC[C@]2(O)C[C@@H](O)C[C@@H]3O[C@@H]4C[C@]2(C)[C@@H](C3=CC(=O)OC3)CC[C@]52O)[C@H](O)[C@H](O)[C@H]1O,–,inactive,Active,inactive,Active,inactive,inactive,inactive
